ChEMBL document CHEMBL4130366, “Design, synthesis and antiproliferative activity of thiazolo[5,4-d]pyrimidine derivatives through the atom replacement strategy” (Eur J Med Chem, 2017)
Calls of active or inactive are those of the source. No cut-off for these calls is given here.

How the values were obtained:
MCF7 = assay: Antiproliferative activity against human MCF7 cells after 72 hrs by MTT assay; assay type: functional, cell-based; conditions: MCF7, 72 h
Outline: (§1)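 Cells in exponential growth plated at 3,000 per well, left 24 h, then medium replaced with fresh medium carrying a range of compound concentrations; 72 h exposure, MTT read at 570 nm.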

MGC-803 = assay: Antiproliferative activity against human MGC803 cells after 72 hrs by MTT assay; assay type: functional, cell-based; conditions: MGC-803, 72 h; outline: as §1
ECa-109 cell line = assay: Antiproliferative activity against human EC109 cells after 72 hrs by MTT assay; assay type: functional, cell-based; conditions: ECa-109, 72 h; outline: as §1
HGC-27 [1] = assay: Antiproliferative activity against human HGC27 cells after 72 hrs by MTT assay; assay type: functional, cell-based; conditions: HGC-27, 72 h; outline: as §1
GES1 = assay: Cytotoxicity against human GES-1 cells assessed as reduction in cell viability after 72 hrs by MTT assay; assay type: cell-based; conditions: GES1, 72 h
Outline: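 Normal human gastric epithelial cells in exponential growth seeded at 3,000 cells/well, allowed 24 h, then medium replaced with fresh medium containing a range of compound concentrations. Exposure 72 h, then MTT, viability read at 570 nm.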

HGC-27 [2] = assay: Induction of apoptosis in human HGC27 cells assessed as cell rounding at 2 to 5 uM after 24 hrs by Hoechst 33258 staining-based fluorescence microscopy; assay type: functional
Outline: (§2)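 HGC-27 at 2×10⁵/well attached overnight, exposed to compound at several concentrations for 24 h, then stained with Hoechst 33258 for 30 min in the dark. Morphology scored by fluorescence microscopy.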

HGC-27 [3] = assay: Induction of apoptosis in human HGC27 cells assessed as apoptotic cells at 1 uM after 24 hrs by Annexin-V-FITC/propidium iodide-double staining based flow cytometry (reference value: 1.8%); assay type: functional
HGC-27 [4] = assay: Antimigratory activity in human HGC27 cells after 48 hrs by wound healing assay; assay type: functional, cell-based
Outline: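 HGC-27 grown in 24-well plates, monolayer scratched with a 10 µL pipette tip, then exposed to compound at several concentrations. Wound closure photographed by inverted microscope after the incubation times stated.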

HGC-27 [5] = assay: Induction of apoptosis in human HGC27 cells assessed as apoptotic cells at 2 uM after 24 hrs by Annexin-V-FITC/propidium iodide-double staining based flow cytometry (reference value: 1.8%); assay type: functional
[6] = Selectivity index, ratio of IC50 for human GES-1 cells to IC50 for human HGC27 cells; assay type: toxicity; conditions: GES-1 cells and HGC27 cells, read-out: Ratio IC50
Outline: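 GES-1 normal gastric epithelial cells and HGC-27 tested by the same MTT protocol (3,000 cells/well, 24 h attachment, 72 h exposure, 570 nm). SI calculated as IC50(GES-1)/IC50(HGC-27). IC50s are means ± SD of three independent experiments.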

HGC-27 [7] = assay: Induction of apoptosis in human HGC27 cells assessed as increase in cleaved caspase 3 expression after 24 hrs by Western blot analysis; assay type: functional, cell-based
Outline: (§3)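 HGC-27 exposed to compound at several concentrations for 24 h, lysed in RIPA with protease inhibitors for 30 min, spun at 12,000 rpm for 10 min at 4 °C. Protein measured by BCA, run on SDS-PAGE, transferred to nitrocellulose. Blocked with 5% skim milk for 2 h, primary antibodies overnight at 4 °C, secondary 1:5000 for 2 h, ECL detection.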

HGC-27 [8] = assay: Induction of apoptosis in human HGC27 cells assessed as apoptotic cells at 5 uM after 24 hrs by Annexin-V-FITC/propidium iodide-double staining based flow cytometry (reference value: 1.8%); assay type: functional
HGC-27 [9] = assay: Induction of apoptosis in human HGC27 cells assessed as chromatin shrinkage at 2 to 5 uM after 24 hrs by Hoechst 33258 staining-based fluorescence microscopy; assay type: functional, cell-based; outline: as §2
HGC-27 [10] = assay: Induction of apoptosis in human HGC27 cells assessed as increase in cleaved caspase 9 expression after 24 hrs by Western blot analysis; assay type: functional, cell-based; outline: as §3
HGC-27 [11] = assay: Inhibition of colony formation in human HGC27 cells at 4 uM after 9 days by crystal violet staining based assay; assay type: functional; conditions: HGC-27, 216 h
Outline: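 HGC-27 seeded at 1000 cells/well, 24 h, then fresh medium with compound for 9 days. PBS washes, 4% paraformaldehyde fixation, 0.1% crystal violet stain. Colonies (>10 cells) counted from images. Inhibition rate = (1 − treated count/control count) × 100%. Triplicate.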

HGC-27 [12] = assay: Induction of apoptosis in human HGC27 cells assessed as increase in Bax expression after 24 hrs by Western blot analysis; assay type: functional, cell-based; outline: as §3
HGC-27 [13] = assay: Induction of apoptosis in human HGC27 cells assessed as formation of apoptotic bodies at 2 to 5 uM after 24 hrs by Hoechst 33258 staining-based fluorescence microscopy; assay type: functional, cell-based; outline: as §2
HGC-27 [14] = assay: Induction of apoptosis in human HGC27 cells after 24 hrs by Annexin-V-FITC/propidium iodide-double staining based flow cytometry; assay type: functional, cell-based
HGC-27 [15] = assay: Induction of apoptosis in human HGC27 cells assessed as decrease in Bcl2 expression up to 5 uM after 24 hrs by Western blot analysis; assay type: functional, cell-based; outline: as §3

| Structure (SMILES) | IC50 (MCF7) [µM] | IC50 (MGC-803) [µM] | IC50 (ECa-109 cell line) [µM] | IC50 (HGC-27 [1]) [µM] | other results |
| --- | --- | --- | --- | --- | --- |
| CCCSc1nc(Sc2nnnn2CCN(C)C)c2nc(Nc3ccccc3)sc2n1 | 14.5 | 18.5 | > 64 | 6.51 |  |
| CCCSc1nc(Sc2nccn2C)c2nc(Nc3ccccc3)sc2n1 | > 64 | 30 | > 64 | 4.03 |  |
| c1ccc(CSc2nc(Sc3nncs3)c3nc(Nc4ccccc4)sc3n2)cc1 | 38.7 | > 64 | 10.6 | 18.9 |  |
| CCCSc1nc(Sc2ccc(Cl)cc2)c2nc(Nc3ccccc3)sc2n1 | 44.2 | 9.33 | 19.6 | 8.87 |  |
| CCCSc1nc(Sc2nncs2)c2nc(Nc3ccccc3)sc2n1 | 8.55 | 10.7 | > 64 | 5.07 |  |
| CCCSc1nc(Sc2ccc(C)cc2)c2nc(Nc3cccc4ccccc34)sc2n1 | > 64 | 46.2 | > 64 | > 64 |  |
| Cc1ccc(Sc2nc(SCc3ccccc3)nc3sc(Nc4ccccc4)nc23)cc1 | 8.55 | 12.2 | 2.69 | 1.22 | IC50 (GES1): 29.4 µM; Activity (HGC-27 [2]): Active; Activity (HGC-27 [3]): 10.01%; Activity (HGC-27 [4]): Dose-dependent effect; Activity (HGC-27 [5]): 31.8%; selectivity ratio [6]: 24.1; Activity (HGC-27 [7]): Dose-dependent effect; Activity (HGC-27 [8]): 67.9%; Activity (HGC-27 [9]): Active; Activity (HGC-27 [10]): Dose-dependent effect; inhibition at 4 µM (HGC-27 [11]): 79%; Activity (HGC-27 [12]): Dose-dependent effect; Activity (HGC-27 [13]): Active; Activity (HGC-27 [14]): Dose-dependent effect; Activity (HGC-27 [15]): Active |
| CCCSc1nc(Sc2nncs2)c2nc(Nc3cccc4ccccc34)sc2n1 | > 64 | > 64 | > 64 | 22.7 |  |
| CCCSc1nc(Sc2nncs2)c2nc(Nc3ccccn3)sc2n1 | 11.6 | 10.2 | > 64 | 18.2 |  |
| O=c1[nH]cc(F)c(=O)[nH]1 [FLUOROURACIL] | 7.21 |  | 5.01 | 11 | IC50 (GES1): 8.59 µM |
| CCCSc1nc(Sc2ccc(C)cc2)c2nc(Nc3ccccn3)sc2n1 | 34.2 | > 64 | > 64 | 7.28 |  |
| CCCSc1nc(Sc2ccc(C)cc2)c2nc(Nc3cc(OC)c(OC)c(OC)c3)sc2n1 | > 64 | > 64 | 23.9 | 6.03 |  |
| CCCSc1nc(Sc2ccc(C)cc2)c2nc(Nc3ccccc3)sc2n1 | > 64 | 4.73 | 25 | 4.65 |  |
| CCCSc1nc(Sc2nc3ccccc3s2)c2nc(Nc3ccccc3)sc2n1 | > 64 | 14.2 | 24.3 | 12.2 |  |
| CCCSc1nc(Sc2nnc(N)s2)c2nc(Nc3ccccc3)sc2n1 | > 64 | 12.8 | > 64 | > 64 |  |
| CCCSc1nc(Sc2ncccn2)c2nc(Nc3ccccc3)sc2n1 | 13.2 | 9.82 | 49.6 | 9.55 |  |
| CCCSc1nc(Sc2nccs2)c2nc(Nc3ccccc3)sc2n1 | > 64 | 23.4 | > 64 | 2.21 |  |
| CCCSc1nc(Sc2ncccn2)c2nc(Nc3ccccn3)sc2n1 | > 64 | 11.2 | > 64 | 12.2 |  |
